Reference: ChEMBL document CHEMBL4387722

Experiments:
[1] = target: T1, Phosphotyrosine protein phosphatase (Mycobacterium tuberculosis, UniProt A0A045ISB3); assay: Inhibition of Mycobacterium tuberculosis His-tagged PtpB expressed in Escherichia coli Rosetta 2 (DE3) using pNPP as substrate after 30 mins by spectrophotometric method
T1 sequence (A0A045ISB3 whole entry): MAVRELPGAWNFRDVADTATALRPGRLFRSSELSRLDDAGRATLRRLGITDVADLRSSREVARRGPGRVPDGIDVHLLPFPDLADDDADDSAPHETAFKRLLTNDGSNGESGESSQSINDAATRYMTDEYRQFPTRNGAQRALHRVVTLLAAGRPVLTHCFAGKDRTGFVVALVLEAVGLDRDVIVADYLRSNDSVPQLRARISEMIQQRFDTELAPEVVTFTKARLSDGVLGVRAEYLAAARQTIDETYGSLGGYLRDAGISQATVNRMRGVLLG

[2] = target: T2, Tyrosine-protein phosphatase non-receptor type 1 (Homo sapiens, UniProt P18031); assay: Inhibition of human PTPN1 expressed in Escherichia coli Rosetta 2 (DE3) using pNPP as substrate after 45 mins by spectrophotometric method
T2 sequence (P18031 whole entry): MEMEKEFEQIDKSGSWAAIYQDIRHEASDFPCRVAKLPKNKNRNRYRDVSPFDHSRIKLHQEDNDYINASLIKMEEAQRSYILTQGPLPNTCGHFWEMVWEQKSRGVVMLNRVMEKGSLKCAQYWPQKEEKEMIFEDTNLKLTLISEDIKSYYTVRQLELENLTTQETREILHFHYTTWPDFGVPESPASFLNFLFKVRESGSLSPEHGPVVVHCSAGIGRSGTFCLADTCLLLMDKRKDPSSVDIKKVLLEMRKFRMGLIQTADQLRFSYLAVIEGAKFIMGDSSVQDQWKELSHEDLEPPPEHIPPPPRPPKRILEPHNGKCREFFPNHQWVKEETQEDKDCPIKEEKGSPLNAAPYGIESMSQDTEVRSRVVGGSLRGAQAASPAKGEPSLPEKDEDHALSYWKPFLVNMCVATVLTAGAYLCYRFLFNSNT

[3] = target: T3, Tyrosine-protein phosphatase non-receptor type 2 (Homo sapiens, UniProt P17706); assay: Inhibition of human PTPN2 expressed in Escherichia coli Rosetta 2 (DE3) using pNPP as substrate after 45 mins by spectrophotometric method
T3 sequence (P17706 whole entry): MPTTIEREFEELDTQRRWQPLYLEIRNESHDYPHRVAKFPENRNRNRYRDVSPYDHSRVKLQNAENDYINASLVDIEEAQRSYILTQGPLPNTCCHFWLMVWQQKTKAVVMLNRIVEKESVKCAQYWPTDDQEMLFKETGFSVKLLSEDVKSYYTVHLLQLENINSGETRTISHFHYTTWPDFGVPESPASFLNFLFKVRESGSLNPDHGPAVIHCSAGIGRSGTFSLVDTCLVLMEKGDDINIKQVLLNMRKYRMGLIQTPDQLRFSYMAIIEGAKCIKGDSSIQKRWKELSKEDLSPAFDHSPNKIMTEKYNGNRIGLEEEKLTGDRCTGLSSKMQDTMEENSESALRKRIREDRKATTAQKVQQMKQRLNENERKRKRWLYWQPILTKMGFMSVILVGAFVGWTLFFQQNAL

[4] = target: T4, Tyrosine-protein phosphatase non-receptor type 5 (Homo sapiens, UniProt P54829); assay: Inhibition of human PTPN5 expressed in Escherichia coli Rosetta 2 (DE3) using pNPP as substrate after 45 mins by spectrophotometric method
T4 sequence (P54829 whole entry): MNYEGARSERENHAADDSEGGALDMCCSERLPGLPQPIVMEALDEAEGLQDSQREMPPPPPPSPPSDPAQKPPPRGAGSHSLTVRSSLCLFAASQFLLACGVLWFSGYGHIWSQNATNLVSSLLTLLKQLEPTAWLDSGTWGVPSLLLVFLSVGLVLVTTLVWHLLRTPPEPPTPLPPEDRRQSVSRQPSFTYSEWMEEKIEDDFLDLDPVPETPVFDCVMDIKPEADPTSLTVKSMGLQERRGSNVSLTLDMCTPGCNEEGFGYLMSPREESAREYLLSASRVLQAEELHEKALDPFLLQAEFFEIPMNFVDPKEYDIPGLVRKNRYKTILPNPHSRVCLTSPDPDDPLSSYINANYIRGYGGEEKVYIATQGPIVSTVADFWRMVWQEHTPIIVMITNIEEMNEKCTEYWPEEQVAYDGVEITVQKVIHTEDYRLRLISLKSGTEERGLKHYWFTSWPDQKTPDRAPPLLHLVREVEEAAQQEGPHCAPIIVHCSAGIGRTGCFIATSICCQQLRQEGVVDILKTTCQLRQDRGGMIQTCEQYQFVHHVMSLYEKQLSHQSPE

[5] = test system: Mycobacterium tuberculosis; assay: Antitubercular activity against Mycobacterium tuberculosis H37Rv after 5 days at 200 uM relative to control; assay type: functional; settings: 120 h
Method in brief: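 M. tuberculosis grown in liquid culture with compound at a fixed 200 μM for 5 days. Growth inhibition expressed as percent of control.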

[6] = Inhibition of refolded rhodanese (unknown origin) preincubated with Escherichia coli GroEL/GroES for 60 mins by measuring rhodanese enzyme activity followed by compound addition by Fe(SCN)3 dye based spectrometric analysis; parameters: species or system Homo sapiens
[7] = target: T5, Malate dehydrogenase, mitochondrial (Sus scrofa, UniProt P00346); assay: Inhibition of refolded pig heart mitochondrial MDH preincubated with Escherichia coli GroEL/GroES for 45 mins using sodium mesoxalate as substrate followed by compound addition and measured after 20 to 30 mins by spectrometric analysis
T5 sequence (P00346 whole entry): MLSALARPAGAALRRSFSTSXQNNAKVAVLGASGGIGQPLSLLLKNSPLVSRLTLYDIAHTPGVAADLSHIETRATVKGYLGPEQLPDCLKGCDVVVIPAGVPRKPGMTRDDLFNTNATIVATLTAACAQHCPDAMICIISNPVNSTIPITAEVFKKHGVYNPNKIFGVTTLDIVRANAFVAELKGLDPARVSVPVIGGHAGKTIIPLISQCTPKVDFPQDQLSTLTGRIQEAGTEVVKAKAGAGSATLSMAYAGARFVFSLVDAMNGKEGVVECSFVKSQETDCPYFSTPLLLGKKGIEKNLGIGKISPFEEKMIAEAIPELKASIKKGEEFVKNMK

E. coli GroEL/ES [8] = target: T6, E. coli GroEL/ES (Escherichia coli, UniProt P0A6F5); assay: Inhibition of Escherichia coli GroEL expressed in Escherichia coli DH5alpha/Escherichia coli GroES expressed in Escherichia coli BL21 (DE3) assessed as reduction in GroEL/GroES-mediated denatured rhodanese refolding by measuring rhodanese enzyme activity after 45 mins by Fe(SCN)3 dye based spectrometric analysis
E. coli GroEL/ES [9] = target: T6, E. coli GroEL/ES; assay: Inhibition of Escherichia coli GroEL expressed in Escherichia coliDH5alpha/Escherichia coli GroES expressed in Escherichia coli BL21 (DE3) assessed as reduction in GroEL/GroES-mediated denatured pig heart mitochondrial MDH refolding by measuring MDH enzyme activity using sodium mesoxalate as substrate after 20 to 40 mins by spectrometric analysis
HSP60/HSP10 = HSP60/HSP10 (Homo sapiens, UniProt P10809); assay: Inhibition of human HSP60 expressed in Escherichia coli Rosetta 2(DE3)/human HSP10 expressed in Escherichia coli Rosetta 2(DE3) pLysS cells assessed as reduction in HSP60/HSP10-mediated denatured pig heart mitochondrial MDH refolding by measuring MDH enzyme activity using sodium mesoxalate as substrate after 40 to 60 mins by spectrometric analysis
[10] = Cytotoxicity against human THLE3 cells assessed as reduction in cell viability after 48 hrs by Alamar blue assay; assay type: cell-based
Method in brief: (§1)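 Alamar Blue viability read-out. Human liver (THLE-3) and kidney (HEK 293) cells incubated with compound for 48 h. Tested in dose-response to derive CC50.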

[11] = Cytotoxicity against human HEK293 cells assessed as reduction in cell viability after 48 hrs by Alamar blue assay; assay type: cell-based; method in brief: as §1
[12] = test system: Mycobacterium tuberculosis; assay: Antitubercular activity against Mycobacterium tuberculosis H37Rv after 5 days; assay type: functional, organism-based; settings: 120 h

T6 sequence (P0A6F5 whole entry, looked up): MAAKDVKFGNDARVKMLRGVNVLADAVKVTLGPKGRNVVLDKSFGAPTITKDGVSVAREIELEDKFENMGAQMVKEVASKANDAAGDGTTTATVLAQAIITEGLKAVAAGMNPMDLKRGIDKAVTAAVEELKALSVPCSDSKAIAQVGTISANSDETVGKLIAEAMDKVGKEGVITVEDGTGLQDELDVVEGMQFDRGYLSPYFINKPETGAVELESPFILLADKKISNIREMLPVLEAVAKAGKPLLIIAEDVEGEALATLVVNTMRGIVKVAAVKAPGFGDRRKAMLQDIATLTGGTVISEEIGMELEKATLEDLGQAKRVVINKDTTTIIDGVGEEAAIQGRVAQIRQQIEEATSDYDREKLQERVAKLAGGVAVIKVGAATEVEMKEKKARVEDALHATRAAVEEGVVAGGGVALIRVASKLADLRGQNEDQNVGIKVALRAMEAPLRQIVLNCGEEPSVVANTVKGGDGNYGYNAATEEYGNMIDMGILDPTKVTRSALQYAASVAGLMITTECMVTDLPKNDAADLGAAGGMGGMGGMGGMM
Chain of HSP60/HSP10 (P10809 whole entry): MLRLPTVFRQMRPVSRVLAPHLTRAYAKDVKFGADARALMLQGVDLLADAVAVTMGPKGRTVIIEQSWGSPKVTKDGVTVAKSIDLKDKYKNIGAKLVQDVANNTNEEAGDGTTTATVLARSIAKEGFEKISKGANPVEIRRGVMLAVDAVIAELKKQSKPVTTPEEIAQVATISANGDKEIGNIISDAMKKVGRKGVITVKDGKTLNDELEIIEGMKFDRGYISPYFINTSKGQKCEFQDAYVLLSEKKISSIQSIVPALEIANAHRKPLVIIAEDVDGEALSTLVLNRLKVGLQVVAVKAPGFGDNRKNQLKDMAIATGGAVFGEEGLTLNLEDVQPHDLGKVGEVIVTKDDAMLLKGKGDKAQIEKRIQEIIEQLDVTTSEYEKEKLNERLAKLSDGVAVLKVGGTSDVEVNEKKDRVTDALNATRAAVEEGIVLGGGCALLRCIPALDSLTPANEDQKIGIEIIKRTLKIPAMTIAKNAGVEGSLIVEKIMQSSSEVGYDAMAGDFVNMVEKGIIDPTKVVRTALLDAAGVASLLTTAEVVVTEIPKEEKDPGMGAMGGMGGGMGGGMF
Chain of HSP60/HSP10 (P61604 whole entry, further chain): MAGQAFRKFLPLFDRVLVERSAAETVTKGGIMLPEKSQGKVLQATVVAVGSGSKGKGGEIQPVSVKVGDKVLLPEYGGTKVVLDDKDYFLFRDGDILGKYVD

SMILES | IC50 [1] | IC50 [2] | IC50 [3] | IC50 [4] | inhibition at 200 µM [5] | IC50 [6] | IC50 [7] | IC50 (E. coli GroEL/ES [8]) | IC50 (E. coli GroEL/ES [9]) | IC50 (HSP60/HSP10) | CC50 at 48 h [10] | CC50 at 48 h [11] | EC50 [12]
O=[N+]([O-])c1cc(S(=O)(=O)Nc2ccc3oc(-c4ccccc4)nc3c2)ccc1Cl | 33 µM | 35 µM | 40 µM | 32 µM | 1% | > 100 µM | > 63 µM | 18 µM | 16 µM | 17 µM | 25 µM | 90 µM | 
O=S(=O)(Nc1ccc2oc(-c3ccccc3)nc2c1)c1cccc(O)c1 | 98 µM | > 100 µM | > 100 µM | 72 µM | 3% | > 100 µM | > 63 µM | 103 µM | 58 µM | 76 µM | 79 µM | > 100 µM | 
O=S(=O)(Nc1ccc(-c2nc3ccccc3o2)cc1)c1ccccc1Cl | 47 µM | 59 µM | 64 µM | 51 µM | 11% | > 100 µM | > 63 µM | 171 µM | 86 µM | > 100 µM | > 100 µM | > 100 µM | 
O=S(=O)(Nc1ccc(-c2nc3ccccc3o2)cc1)c1cccc(Cl)c1 | 43 µM | 37 µM | 67 µM | 545 µM | 33% | > 100 µM | > 63 µM | 168 µM | 79 µM | 54 µM | 83 µM | > 100 µM | 
COc1ccc(Cl)cc1S(=O)(=O)Nc1ccc2oc(-c3ccccc3)nc2c1 | 31 µM | 27 µM | 25 µM | 37 µM | 0% | > 100 µM | > 63 µM | 105 µM | 81 µM | > 100 µM | 31 µM | 74 µM | 
CS(=O)(=O)Nc1ccc(-c2nc3ccccc3o2)cc1 | > 100 µM | > 100 µM | > 100 µM | > 100 µM | 23% | > 100 µM | > 63 µM | > 250 µM | > 100 µM | > 100 µM | > 100 µM | > 100 µM | 
O=S(=O)(Nc1ccc2oc(-c3ccccc3)nc2c1)c1ccc(F)cc1 | 85 µM | 78 µM | 61 µM | 41 µM | 47% | > 100 µM | > 63 µM | 195 µM | > 100 µM | > 100 µM | 38 µM | 68 µM | 
Cc1ccc(S(=O)(=O)Nc2ccc(-c3nc4ccccc4o3)cc2)cc1 | 52 µM | 42 µM | 49 µM | 45 µM | 28% | > 100 µM | > 63 µM | 157 µM | > 100 µM | > 100 µM | 82 µM | 88 µM | 
O=S(=O)(Nc1ccc(-c2nc3ccccc3o2)cc1)c1cccc(O)c1 | 79 µM | > 100 µM | > 100 µM | 84 µM | 61% | > 100 µM | > 63 µM |  |  | 62 µM | 97 µM | > 100 µM | 189 µM
O=S(=O)(Nc1ccc2oc(-c3ccccc3)nc2c1)c1ccc(Cl)c(C(F)(F)F)c1 | 40 µM | 40 µM | 34 µM | 28 µM | 0% | > 100 µM | > 63 µM | 132 µM | 92 µM | > 100 µM | 47 µM | 66 µM | 
COc1ccc(Cl)cc1S(=O)(=O)Nc1ccc(-c2nc3ccccc3o2)cc1 | 29 µM | 21 µM | 28 µM | 37 µM | 0% | > 100 µM | > 63 µM | 83 µM | 59 µM | > 100 µM | 42 µM | 75 µM | 
Cc1cccc(S(=O)(=O)Nc2ccc3oc(-c4ccccc4)nc3c2)c1 | 63 µM | 53 µM | 57 µM | 39 µM | 82% | > 100 µM | > 63 µM |  |  | > 100 µM | 38 µM | 69 µM | 161 µM
O=S(=O)(Nc1ccc(-c2nc3ccccc3o2)cc1)c1ccc(O)cc1 | 93 µM | 70 µM | > 100 µM | 81 µM | 77% | > 100 µM | > 63 µM |  |  | 78 µM | > 100 µM | > 100 µM | > 200 µM
COc1ccc(S(=O)(=O)Nc2ccc(-c3nc4ccccc4o3)cc2)cc1 | 61 µM | 42 µM | 53 µM | 45 µM | 72% | > 100 µM | > 63 µM |  |  | > 100 µM | 86 µM | > 100 µM | 179 µM
